Compound activity as filed in PubChem.
UCH37 DUB inh – inhibitors of human deubiquitinating enzyme UCH37 | Q9Y5K5 | 330,000 compounds, 0.33% hits | inhibition, % (test concentration not listed) | purified proteasome/UCH37, Ub-AMC cleavage fluorescence;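 active = mean inhibition over replicate wells above about 20%, limit read from the data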;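 note: 0% = compound-free wells with enzyme and 100% = wells lacking proteasome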
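Material: Human UCH37 enzyme supplied as purified proteasome complex | Schedule: 30 min preincubation with enzyme, 25 min cleavage at room temperature | Detection: AMC fluorescence 355/460 nm | Measure: % inhibition of Ub-AMC cleavage fluorescence | Controls: Wells without proteasome as full block, compound-free enzyme plus substrate as uninhibited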
HDAC3 inhib – human HDAC3 inhibition. recombinant HDAC3, fluorogenic peptide/trypsin coupled, fluorescence. 320,000 compounds, 0.15% hits. inhibition, % at 8.3 µM. O15379. AID 2718; in the data active = inhibition above about 26%, passing the limit was not always enough; inconclusive = no clear call, values can overlap the other calls
Target sequence (O15379 whole entry, looked up): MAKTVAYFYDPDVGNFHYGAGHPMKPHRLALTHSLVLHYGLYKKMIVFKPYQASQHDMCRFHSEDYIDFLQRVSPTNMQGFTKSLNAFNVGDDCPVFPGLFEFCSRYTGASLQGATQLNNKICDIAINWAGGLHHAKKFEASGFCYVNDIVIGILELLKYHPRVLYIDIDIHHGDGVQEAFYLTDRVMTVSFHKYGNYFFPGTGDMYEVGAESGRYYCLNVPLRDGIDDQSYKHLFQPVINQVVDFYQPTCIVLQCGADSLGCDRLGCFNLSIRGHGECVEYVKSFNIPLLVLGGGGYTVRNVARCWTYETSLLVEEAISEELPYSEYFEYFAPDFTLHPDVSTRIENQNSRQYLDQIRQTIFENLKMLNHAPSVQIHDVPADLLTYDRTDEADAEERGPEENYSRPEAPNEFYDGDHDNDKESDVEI
FAS-TE inh – FAS thioesterase (human) inhibition; P49327; recombinant FAS-TE, OMFH fluorogenic substrate, fluorescence endpoint; inhibition, % at 15 µM; 360,000 compounds, 0.67% hits;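 active = compounds whose normalised, plate-corrected inhibition of enzyme fluorescence in the single-dose primary screen is 50% or more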;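 note: 0% = DMSO with enzyme and 100% = substrate without enzyme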
ALR inh – blocks human ALR sulfhydryl oxidase activity; purified ALR, DTT oxidation, H2O2 HRP-luminol luminescence; P55789; 290,000 compounds, 3.8% hits; inhibition, % (test concentration not listed);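 active = mean replicate inhibition above about 79%, with every replicate also reaching it, limit read from the data; inconclusive = only one of the two criteria met; inactive = mean below limit and not every replicate reaching it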
Rtt109 HAT inh – C. albicans Rtt109 histone acetyltransferase inhibition; 330,000 compounds, 0.16% hits; inhibition, % at 34.9 µM; Q5AAJ8; purified Rtt109/Vps75, ThioGlo CoA-SH fluorescence, 4 h;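 active = inhibition of at least 50% in every replicate; inconclusive = best replicate reaches 50% inhibition but some replicates fall short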
PfM18AAP inh – blocks P. falciparum M18 aspartyl aminopeptidase | recombinant PfM18AAP, H-Glu-NHMec fluorogenic cleavage | inhibition, % at 7.35 µM | 290,000 compounds, 1.2% hits | AID 1822;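 active = inhibition above the campaign mean inhibition over all tested compounds plus 3 SD, cut at about 28% in these data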;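 note: 0% = plate median of test compound wells and 100% = 2 mM ZnCl2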
Starred values were filed as active, the others as inactive; i = inactive; ? = inconclusive; / = not tested or not shown; ! = not active in a repeat. This is a sample that favours compounds with a hit; in the whole collection about 4.6% have one here.

SMILES	UCH37 DUB inh	HDAC3 inhib	FAS-TE inh	ALR inh	Rtt109 HAT inh	PfM18AAP inh
CC(C)CCNC(=O)COC(=O)/C=C/c1ccc2ccccc2n1	-4	-2	-2	97*	-4	5
Nc1ncc(-c2ccccc2)c(-c2ccc(O)cc2O)n1	1	-2	-5	98*	0	-9
COc1ccc(OC)c(NC(=O)c2cc3c(=O)n4ccccc4nc3n2C)c1	-43	0	1	/	-9	1
Cc1nn(C)cc1-c1n[nH]c(=S)n1-c1ccc(Cl)cc1	3	11	-13	-1	4	30*
Nc1[nH]c(N=NC(=O)c2ccc(F)cc2)c2ccccc12	11	1	0	99*	6	4
CCCS(=O)(=O)N1CCN=C1SCc1ccc(F)cc1	5	0	-2	92*	2	-3
Cn1ccnc1SCC(=O)Nc1ccc2nc(SCC(=O)NC3CC3)sc2c1	2	2	/	98*	/	14
Nc1ccc(Oc2ccc(Br)cc2)cc1	1	-2	5	32	-6	6
COc1ccc(S(=O)(=O)Cc2ccc(C(=O)NCCCN(C)c3ccccc3)o2)cc1	5	9	4	99*	5	-3
CCn1c(CCCCc2n[nH]c(=S)n2CC)n[nH]c1=S	4	3	-3	18	12	5
CCC(C)=NNc1nc2sc3c(c2c(=O)[nH]1)CC(C)(C)OC3	1	/	/	/	/	/
COc1ccccc1N1CCN(CCN(C(=O)C2CCCCC2)c2ccccn2)CC1	1	12	0	97*	-21	/
Nc1ccc(Cc2nc3cc4ccccc4cc3[nH]2)cc1	3	-3	/	-6	/	-9
Cc1onc(-c2ccccc2Cl)c1C(=O)NNC(=O)c1ccc(F)cc1	3	3	-5	/	1	-5
CCOC(=O)/C(C#N)=C1/C=CN(C)C(C)=N1	21*	0	-1	-2	-4	-5
CC1(C)Cc2c(sc3ncnc(NN)c23)CO1	1	2	-7	-3	6	30*
COc1ccccc1/C=C1/C(=O)ON=C1C	-1	-6	-4	98*	9	15
O=C(CSc1nnc2ccccn12)NNC(=O)c1cccc(Cl)c1	1	-2	-9	/	58*	/
CCc1ccc(N=CC23c4ccccc4C(c4ccccc42)C2C(=O)N(c4ccc(OC)cc4)C(=O)C23)cc1 (centres undefined)	2	0	38	-2	0	9
O=C(O)CCC(=NNc1ccc([N+](=O)[O-])cc1S(=O)(=O)N1CCOCC1)c1cccs1	8	/	/	/	/	/
Cc1nc(N2CCN(S(=O)(=O)c3ccccc3)CC2)c2c3c(sc2n1)CC(C)CC3 (centres undefined)	/	/	32	/	-18	-5
CCOC(=O)CSC1=NC(=O)/C(=C\c2ccc(Cl)cc2)S1	5	15	0	99*	6	7
CCN(CC)c1ccc(N=Cc2ccccc2[N+](=O)[O-])cc1	0	1	-1	87*	-1	20
Cc1ccccc1Nc1c(-c2ccc(N3CCOCC3)cc2)nc2cnccn12	-95	/	3	/	5	1
COc1cccc(-c2nc(CS(=O)(=O)CC(=O)N3CCOCC3)c(C)o2)c1	5	-3	-8	21	6	-8
SMILES	UCH37 DUB inh	HDAC3 inhib	FAS-TE inh	ALR inh	Rtt109 HAT inh	PfM18AAP inh
O=C(O)c1cc(-c2ccccc2)nc2nc(N3CCCCC3)sc12	i	-56	/	80*	/	2
N#CC(=NNc1ccc(F)cc1)C(=O)C1CC1	11	/	/	/	/	/
CC(C)OC(=O)Cn1cnc2ccc(Br)cc2c1=O	1	-3	-2	89*	-4	-2
CC(=NNC(=O)C1CC1)c1ccccc1Br	6	/	/	/	/	/
Cc1ccc2[nH]c3nc(NN)nnc3c2c1	7	1	-6	36	7	31*
COc1cc(/C=N/NC(=O)CN(Cc2ccco2)S(=O)(=O)c2ccccc2)ccc1O	/	7	-6	100*	8	-3
C[C@@H]1O[C@@H](O[C@H]2[C@H](O)[C@@H](O)[C@H](Oc3c(-c4ccc(O)c(O)c4)oc4cc(O)cc(O)c4c3=O)O[C@@H]2CO)[C@H](O)[C@H](O)[C@H]1O	/	8	-8	96*	1	/
O=S(=O)(Cc1ccccc1)N(O)c1ccccc1	3	1	-4	99*	1	13
CCCCOc1ccc(C(=O)NCC(=O)NC2CC2)cc1	0	/	-4	/	-27	/
COc1cccc(N2CCN(C3CC(=O)N(c4ccc(F)c(Cl)c4)C3=O)CC2)c1 (centres undefined)	1	-8	4	32	-2	-17
O=C(CSc1nc2ccccc2o1)Nc1nc2ccc(Br)cc2s1	-1	5	-7	98*	12	-1
O=[N+]([O-])c1ccc(O)c(C=NNc2ccccc2[N+](=O)[O-])c1	-1	/	/	/	/	/
CCOC(=O)/C(C#N)=C1/C=C(C)NC(c2ccccc2O)=N1	-58	5	1	43	6	-1
CCc1ccc(OC2=NS(=O)(=O)c3ccccc32)cc1	2	/	-9	/	7	1
O=S1(=O)c2ccccc2N=NN1Cc1cc(Cl)cc(Cl)c1	/	0	/	99*	/	9
CC(=O)Nc1ccc(S(=O)(=O)Nc2ccc(S(=O)(=O)Nc3ncccn3)cc2)cc1	-2	1	-3	0	9	0
CC(=NO)C(C)NC(=O)c1ccccc1 (centres undefined)	2	/	/	/	/	/
COc1ccc(OC)c(C=NNc2nccs2)c1	0	/	/	/	/	/
CCc1c(C)nc2c(C#N)c[nH]n2c1=O	-1	-3	-19	98*	1	3
Cc1csc(=N)n1-c1ccc(Cl)cc1	2	-1	3	96*	-5	5
COC(=O)C1=NN(N=O)C2(CC(=O)N(c3cc(C)cc(C)c3)C2=O)C1 (centres undefined)	3	3	-9	85*	-2	1
COc1ccc(OC)c2sc(N(CCCN(C)C)C(=O)c3ccc(S(=O)(=O)N4CCc5ccccc5C4)cc3)nc12	/	41*	/	-4	/	/
Cc1cc(=O)[nH]c(NN=Cc2cc(C)n(CC(F)(F)F)c2C)n1	-1	/	/	/	/	/
Oc1ccc(/C=N/N=C/c2ccc(O)cc2)cc1	/	12	2	96*	-5	-7
Nc1ccc(Oc2cccc(Oc3ccc(N)cc3)c2)cc1	/	-3	3	100*	1	2
N#Cc1c2n(c3c(=O)n(Cc4ccc(Cl)cc4)cnc13)CCCCC2	2	3	24	/	9	5
Cc1noc(C)c1C(=O)Nc1ccccc1N1CCCC1	0	-1	-1	94*	-12	/
CCn1c2ccccc2c2cc(C(C)=NO)ccc21	0	/	/	/	/	/
COc1ccc(-c2csc3ncn(-c4ccc(C)cc4)c(=O)c23)cc1OC	4	0	4	/	-1	0
